Activity calls are given as the source filed them. No cut-off for these calls is given here.
How the values were obtained:
KB = assay: Cytotoxicity against human KB cells after 72 hrs by MTT assay; type: functional, cell-based
HL-60 = assay: Cytotoxicity against human HL60 cells after 72 hrs by MTT assay; type: functional, cell-based; settings: HL-60, 72 h
How it was run: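 Leukemia cells seeded in 96-well plates and exposed in triplicate to graded compound concentrations for 72 h at 37 °C. Viability was read by MTT. IC50 was derived by the Logit method from at least three independent experiments.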

MDA-MB-231 = assay: Cytotoxicity against human MDA-MB-231 cells after 72 hrs by MTT assay; type: functional, cell-based; settings: MDA-MB-231, 72 h
[1] = biological target: DNA topoisomerase 2-alpha (Homo sapiens) (UniProt P11388); assay: Inhibition of DNA topoisomerase 2 alpha assessed as ATP-dependent decatenation of DNA in cell free system
DNA topoisomerase 2-alpha (Homo sapiens), sequence (P11388 whole entry): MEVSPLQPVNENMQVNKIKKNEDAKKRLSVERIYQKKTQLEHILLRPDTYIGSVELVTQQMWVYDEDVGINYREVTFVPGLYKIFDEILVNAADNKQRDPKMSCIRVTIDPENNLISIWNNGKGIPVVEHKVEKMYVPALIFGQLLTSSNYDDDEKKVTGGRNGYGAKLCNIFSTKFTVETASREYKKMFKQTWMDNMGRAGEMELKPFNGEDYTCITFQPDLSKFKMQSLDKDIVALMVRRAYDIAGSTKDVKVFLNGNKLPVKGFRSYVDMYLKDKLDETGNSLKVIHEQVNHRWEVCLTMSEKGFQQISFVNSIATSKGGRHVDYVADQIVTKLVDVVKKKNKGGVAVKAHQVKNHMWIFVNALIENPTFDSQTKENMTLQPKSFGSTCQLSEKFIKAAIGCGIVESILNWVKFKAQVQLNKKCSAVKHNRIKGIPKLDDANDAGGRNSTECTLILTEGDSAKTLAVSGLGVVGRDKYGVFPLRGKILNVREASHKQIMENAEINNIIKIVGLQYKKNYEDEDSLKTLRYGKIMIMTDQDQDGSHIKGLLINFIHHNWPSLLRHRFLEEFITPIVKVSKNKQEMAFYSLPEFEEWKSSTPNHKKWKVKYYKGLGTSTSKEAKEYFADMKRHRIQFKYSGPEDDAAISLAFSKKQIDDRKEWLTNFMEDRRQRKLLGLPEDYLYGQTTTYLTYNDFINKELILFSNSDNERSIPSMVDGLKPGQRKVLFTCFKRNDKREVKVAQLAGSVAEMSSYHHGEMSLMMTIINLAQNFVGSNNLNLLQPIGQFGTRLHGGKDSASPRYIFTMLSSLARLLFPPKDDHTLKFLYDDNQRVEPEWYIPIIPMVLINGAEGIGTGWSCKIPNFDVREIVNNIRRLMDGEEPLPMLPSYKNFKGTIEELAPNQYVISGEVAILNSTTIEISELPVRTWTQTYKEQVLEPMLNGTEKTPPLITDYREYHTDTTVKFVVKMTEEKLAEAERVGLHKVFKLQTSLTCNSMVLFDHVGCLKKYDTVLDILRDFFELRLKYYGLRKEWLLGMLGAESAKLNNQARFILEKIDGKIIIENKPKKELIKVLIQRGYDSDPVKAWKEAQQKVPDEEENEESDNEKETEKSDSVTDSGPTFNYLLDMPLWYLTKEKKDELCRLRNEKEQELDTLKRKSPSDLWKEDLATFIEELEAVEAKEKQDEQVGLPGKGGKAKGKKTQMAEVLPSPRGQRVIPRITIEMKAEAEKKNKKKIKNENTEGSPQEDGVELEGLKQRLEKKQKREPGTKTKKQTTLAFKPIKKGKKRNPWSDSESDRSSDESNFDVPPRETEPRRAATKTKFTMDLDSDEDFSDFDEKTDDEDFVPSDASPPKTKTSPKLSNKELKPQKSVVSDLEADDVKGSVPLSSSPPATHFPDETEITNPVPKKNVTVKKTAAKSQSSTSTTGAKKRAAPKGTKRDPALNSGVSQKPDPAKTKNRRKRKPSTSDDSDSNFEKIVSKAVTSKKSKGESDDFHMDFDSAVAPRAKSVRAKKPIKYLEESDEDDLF

| SMILES | IC50 (KB) | IC50 (HL-60) | IC50 (MDA-MB-231) | inhibition [1] |
| --- | --- | --- | --- | --- |
| CCCC(=O)O[C@@H]1[C@@H](O)[C@H](C)O[C@@H](Oc2cc(O)c3c(c2)C(=O)c2cc(C)cc(O)c2C3=O)[C@@H]1OC(=O)CCC | > 20 µM | > 20 µM | > 20 µM | – |
| CC(=O)O[C@@H]1[C@@H](OC(C)=O)[C@@H](O)[C@H](Oc2cc(O)c3c(c2)C(=O)c2cc(C)cc(O)c2C3=O)O[C@H]1C | > 20 µM | > 20 µM | 1.2 µM | – |
| CC(=O)O[C@@H]1[C@@H](O)[C@@H](OC(C)=O)[C@H](Oc2cc(O)c3c(c2)C(=O)c2cc(C)cc(O)c2C3=O)O[C@H]1C | > 20 µM | > 20 µM | > 20 µM | – |
| CC(=O)O[C@@H]1[C@@H](O)[C@@H](O)[C@H](Oc2cc(O)c3c(c2)C(=O)c2cc(C)cc(O)c2C3=O)O[C@H]1C | > 20 µM | > 20 µM | 7.9 µM | Active |
| CC(=O)Oc1cc(C)cc2c1C(=O)c1c(OC(C)=O)cc(O[C@@H]3O[C@@H](C)[C@H](OC(C)=O)[C@@H](OC(C)=O)[C@H]3OC(C)=O)cc1C2OC(C)=O (mixture of isomers) | 1.1 µM | 1.5 µM | 1.7 µM | Active |
| CC(=O)OC1c2cc(C)cc(O)c2C(=O)c2c(O)cc(O[C@@H]3O[C@@H](C)[C@H](O)[C@@H](OC(C)=O)[C@H]3OC(C)=O)cc21 (mixture of isomers) | 0.3 µM | 0.8 µM | 0.4 µM | – |
| CC(=O)O[C@@H]1[C@@H](O)[C@H](C)O[C@@H](Oc2cc(O)c3c(c2)C(=O)c2cc(C)cc(O)c2C3=O)[C@@H]1OC(C)=O | 1.1 µM | 3.6 µM | > 20 µM | Active |
| COc1cc(C)cc2c1C(=O)c1c(OC)cc(O[C@@H]3O[C@@H](C)[C@H](O)[C@@H](OC(C)=O)[C@H]3OC(C)=O)cc1C2=O | > 20 µM | > 20 µM | > 20 µM | – |
| Cc1cc(O)c2c(c1)C(=O)c1cc(O)cc(O)c1C2=O [EMODIN] | > 20 µM | > 20 µM | > 20 µM | – |
| CC(=O)O[C@@H]1[C@@H](O[C@@H]2O[C@@H](C)[C@H](O)[C@@H](OC(C)=O)[C@H]2OC(C)=O)[C@H](C)O[C@@H](Oc2cc(O)c3c(c2)C(=O)c2cc(C)cc(O)c2C3=O)[C@@H]1OC(C)=O | 8.3 µM | 11.8 µM | > 20 µM | Active |
